The text below walks through data of ChEMBL document CHEMBL5678799 (Biochem J, 2009).

Calls of active or inactive are those of the source. No cut-off for these calls is given here.

The test system of assay [1] is RAC-alpha serine/threonine-protein kinase (Homo sapiens), P31749 [S473D]. As to the kind of experiment: Inhibition of recombinant human His6-tagged AKT1 S473D mutant (118 to 480 residues) expressed in baculovirus infected Sf21 cells assessed as remaining activity at 10 uM using crosstide peptide as substrate incubated for 30 mins in presence of [gamma-33P]ATP by filter binding method relative to control. A digest of the protocol:
(§1)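 Radiometric panel assay run robotically at 21 °C for 30 min, linear in time and enzyme. […] Activity is expressed as percentage of the compound-omitted control, averaged from triplicates ± S.D.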

In assay [2] the target is Calcium/calmodulin-dependent protein kinase type 1 (Homo sapiens) (UniProt Q14012). Kind of assay: Inhibition of recombinant human N-terminal GST-tagged CAMK1alpha (2 to 369 residues) expressed in Escherichia coli assessed as remaining activity at 10 uM using YLRRRLSDSNF as substrate incubated for 30 mins in presence of [gamma-33P]ATP by filter binding method relative to control. A digest of the protocol: (§2)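 Run robotically for 30 min at 21 °C under linear conditions. Compound at 1 or 10 µM. Percentage activity remaining versus control without compound, triplicate mean ± S.D.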
Sequence of Calcium/calmodulin-dependent protein kinase type 1 (Homo sapiens) (Q14012 whole entry, looked up, the tested form may be a part): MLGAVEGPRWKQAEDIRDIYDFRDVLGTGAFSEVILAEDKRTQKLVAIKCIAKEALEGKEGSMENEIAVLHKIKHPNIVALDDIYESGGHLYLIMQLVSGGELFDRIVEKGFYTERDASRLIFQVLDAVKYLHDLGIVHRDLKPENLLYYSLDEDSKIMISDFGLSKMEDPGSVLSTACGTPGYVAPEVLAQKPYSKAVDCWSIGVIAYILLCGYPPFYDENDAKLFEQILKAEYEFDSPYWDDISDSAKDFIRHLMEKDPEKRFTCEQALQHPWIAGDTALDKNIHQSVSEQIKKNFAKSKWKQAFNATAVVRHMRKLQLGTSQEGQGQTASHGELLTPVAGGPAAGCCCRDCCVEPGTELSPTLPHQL

Assay [3] concerns the target Protein kinase C alpha type (Homo sapiens) (UniProt P17252). Kind of assay: Inhibition of recombinant human N-terminal His6-tagged PKCalpha (1 to 672 residues) expressed in baculovirus infected Sf21 cells assessed as remaining activity at 1 uM using Histone H1 as substrate incubated for 30 mins in presence of [gamma-33P]ATP by filter binding method relative to control.

Assay [4] concerns the target Ephrin type-A receptor 2 (Homo sapiens) (UniProt P29317). Kind of assay: Inhibition of recombinant human N-terminal GST-tagged EPHA2 (591 to 976 residues) expressed in Escherichia coli assessed as remaining activity at 10 uM using Poly (Glu,Tyr) as substrate incubated for 30 mins in presence of [gamma-33P]ATP by filter binding method relative to control. Put shortly: as §2

In assay [5] the target is Inhibitor of nuclear factor kappa-B kinase subunit beta (Homo sapiens) (UniProt O14920). Kind of assay: Inhibition of recombinant human N-terminal His6-tagged IKKbeta (1 to 736 residues) expressed in baculovirus infected Sf21 cells assessed as remaining activity at 10 uM using LDDRHDSGLDSMKDEEY as substrate incubated for 30 mins in presence of [gamma-33P]ATP by filter binding method relative to control. A digest of the protocol:
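Profiling-centre panel assay performed robotically at 21 °C for 30 min, linear with time and enzyme. […] Values are percent of compound-free control activity, the mean of triplicates ± S.D.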

Assay [6] concerns the target Ribosomal protein S6 kinase alpha-5 (Homo sapiens) (UniProt O75582). As to the kind of experiment: Inhibition of recombinant human His6-tagged MSK1 (2 to 802 residues) expressed in baculovirus infected Sf21 cells assessed as remaining activity at 10 uM using GRPRTSSFAEGKK as substrate incubated for 30 mins in presence of [gamma-33P]ATP by filter binding method relative to control. Put shortly: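 Robotic radiometric panel assay, 30 min at room temperature (21 °C), with 10 mM magnesium acetate. […] Compound at 1 or 10 µM. Residual activity expressed relative to compound-free control; triplicate average ± S.D.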

Assay [7] deals with Mitogen-activated protein kinase 12 (Homo sapiens) (UniProt P53778). Kind of assay: Inhibition of recombinant human N-terminal GST-tagged P38gamma (1 to 367 residues) expressed in Escherichia coli assessed as remaining activity at 10 uM using MBP as substrate incubated for 30 mins in presence of [gamma-33P]ATP by filter binding method relative to control. Put shortly: (§3)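 Radiometric kinase panel run robotically at room temperature (21 °C) for 30 min, linear in time and enzyme. […] Activity is expressed as percent of control without compound, from triplicate determinations ± S.D.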
Sequence of Mitogen-activated protein kinase 12 (Homo sapiens) (P53778 whole entry, the tested form may be a part): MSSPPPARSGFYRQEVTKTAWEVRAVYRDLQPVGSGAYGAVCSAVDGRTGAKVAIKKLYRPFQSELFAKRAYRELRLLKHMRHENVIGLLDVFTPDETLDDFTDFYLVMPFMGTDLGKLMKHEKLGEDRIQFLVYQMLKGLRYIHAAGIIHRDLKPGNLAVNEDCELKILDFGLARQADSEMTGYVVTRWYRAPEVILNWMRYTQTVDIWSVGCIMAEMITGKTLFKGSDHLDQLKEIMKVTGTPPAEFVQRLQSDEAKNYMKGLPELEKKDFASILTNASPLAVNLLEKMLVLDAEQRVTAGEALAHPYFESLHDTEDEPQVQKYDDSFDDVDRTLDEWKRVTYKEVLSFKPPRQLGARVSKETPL

Assay [8] addresses Serine/threonine-protein kinase pim-2 (Homo sapiens) (UniProt Q9P1W9). Kind of assay: Inhibition of recombinant human N-terminal GST-tagged PIM2 (2 to 334 residues) expressed in Escherichia coli assessed as remaining activity at 10 uM using RSRHSSYPAGT as substrate incubated for 30 mins in presence of [gamma-33P]ATP by filter binding method relative to control. Put shortly: as §3

For assay [9], the system named is Ribosomal protein S6 kinase beta-1 (Homo sapiens), P23443 [T412E]. As to the kind of experiment: Inhibition of recombinant human His6-tagged S6K1 T412E mutant (1 to 421 residues) expressed in baculovirus infected Sf21 cells assessed as remaining activity at 10 uM using KKRNRTLTV as substrate incubated for 30 mins in presence of [gamma-33P]ATP by filter binding method relative to control. A digest of the protocol:
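Incubations ran robotically for 30 min at room temperature (21 °C) under linear conditions. Results are percent activity remaining versus controls without compound, as the mean of triplicates ± S.D.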

Assay [10] has as its target Tyrosine-protein kinase Yes (Homo sapiens) (UniProt P07947). Kind of assay: Inhibition of recombinant human N-terminal His6-tagged YES1 (1 to 543 residues) expressed in baculovirus infected Sf21 cells assessed as remaining activity at 10 uM using Poly(Glu,Tyr) as substrate incubated for 30 mins in presence of [gamma-33P]ATP by filter binding assay relative to control. Put shortly: as §1

In assay [11] the test system is HEK293. As to the kind of experiment: Inhibition of PI3K in serum starved HEK293 cells expressing GST-tagged-AKT1 S473D mutant assessed as reduction in IGF1-stimulated AKT1 phosphorylation at Thr308 residue at 100 to 1000 nM incubated for 20 mins by immunoblot analysis. To be noted: Homo sapiens, dose 100-1000 nM. The format is cell-based. Put shortly: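 HEK-293 cells transfected with wild-type or S473D GST–Akt1. At 24 h, serum-starved 16 h, pretreated 30 min with inhibitor, then stimulated with IGF-1 for 20 min. Lysates immunoblotted for Thr308 phosphorylation. Three separate experiments.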

The subject of assay [12] is MEF. As to the kind of experiment: Inhibition of mTORC2 in serum starved sin1 knockout MEF cells assessed as reduction IGF1-stimulated AKT phosphorylation at Thr308 residue at 100 to 1000 nM incubated for 20 mins by immunoblot analysis. The format is cell-based. To be noted: Mus musculus, dose 100-1000 nM. Put shortly: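 Serum withdrawn 16 h. Inhibitor or vehicle given 30 min before stimulation with 50 ng/ml IGF-1 for 20 min. Lysed in Tris lysis buffer and immunoblotted for Akt Thr308 phosphorylation with ECL detection. Applies to HEK-293 and to wild-type, Rictor, Sin1 or mLST8 knockout MEFs. Three independent experiments.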

For assay [13], the target named is mTORC1 (Homo sapiens) (UniProt P42345+Q8N122+Q9BVC4). The following applies: HEK293, dose 30.0 nM, time 30.0 min.
Assay [14] has as its target T1, mTORC2 (Homo sapiens) (UniProt P42345+Q6R327+Q9BVC4+Q9BPZ7). The following applies: HEK293, dose 30-1000 nM, time 30.0 min.
Assay [15] addresses T1, mTORC2 (Homo sapiens). To be noted: HEK293, dose 30-1000 nM, time 30.0 min. The source holds these as a separate data set.

Sequence of Ribosomal protein S6 kinase alpha-5 (Homo sapiens) (O75582 whole entry, looked up, the tested form may be a part): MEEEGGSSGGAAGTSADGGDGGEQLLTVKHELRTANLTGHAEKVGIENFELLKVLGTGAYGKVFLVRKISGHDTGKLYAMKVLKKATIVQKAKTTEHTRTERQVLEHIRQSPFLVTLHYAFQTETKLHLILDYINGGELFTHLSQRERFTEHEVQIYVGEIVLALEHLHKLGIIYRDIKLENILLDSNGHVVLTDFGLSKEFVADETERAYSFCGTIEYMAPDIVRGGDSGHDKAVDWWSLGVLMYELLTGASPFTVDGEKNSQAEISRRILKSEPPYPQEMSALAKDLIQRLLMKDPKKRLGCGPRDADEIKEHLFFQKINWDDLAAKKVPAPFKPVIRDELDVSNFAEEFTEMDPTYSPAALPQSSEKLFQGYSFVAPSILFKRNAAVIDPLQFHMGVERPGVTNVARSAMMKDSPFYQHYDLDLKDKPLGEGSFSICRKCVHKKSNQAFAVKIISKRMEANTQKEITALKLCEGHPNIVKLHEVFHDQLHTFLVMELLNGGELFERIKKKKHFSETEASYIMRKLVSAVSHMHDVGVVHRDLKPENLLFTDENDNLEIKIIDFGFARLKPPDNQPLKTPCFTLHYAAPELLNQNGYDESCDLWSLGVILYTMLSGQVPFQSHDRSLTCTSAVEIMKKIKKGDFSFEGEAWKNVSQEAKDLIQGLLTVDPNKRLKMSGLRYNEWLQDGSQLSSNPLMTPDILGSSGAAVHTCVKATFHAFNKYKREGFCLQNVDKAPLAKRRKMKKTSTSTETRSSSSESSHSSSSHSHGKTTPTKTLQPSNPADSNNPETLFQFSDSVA
Sequence of RAC-alpha serine/threonine-protein kinase (Homo sapiens), P31749 [S473D] (P31749 whole entry S473D, the tested form may be a part): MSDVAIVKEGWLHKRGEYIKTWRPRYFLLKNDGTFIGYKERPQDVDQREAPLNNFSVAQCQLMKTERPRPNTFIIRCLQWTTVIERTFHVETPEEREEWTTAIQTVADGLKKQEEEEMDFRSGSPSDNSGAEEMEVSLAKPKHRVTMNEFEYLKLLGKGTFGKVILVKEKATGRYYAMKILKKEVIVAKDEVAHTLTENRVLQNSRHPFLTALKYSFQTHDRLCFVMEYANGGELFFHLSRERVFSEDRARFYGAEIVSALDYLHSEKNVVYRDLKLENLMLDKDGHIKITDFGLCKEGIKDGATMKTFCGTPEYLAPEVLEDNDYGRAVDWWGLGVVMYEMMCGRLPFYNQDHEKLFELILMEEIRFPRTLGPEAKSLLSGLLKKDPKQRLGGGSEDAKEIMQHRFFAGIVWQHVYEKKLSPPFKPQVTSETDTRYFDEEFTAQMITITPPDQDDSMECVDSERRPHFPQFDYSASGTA
Sequence of Inhibitor of nuclear factor kappa-B kinase subunit beta (Homo sapiens) (O14920 whole entry, the tested form may be a part): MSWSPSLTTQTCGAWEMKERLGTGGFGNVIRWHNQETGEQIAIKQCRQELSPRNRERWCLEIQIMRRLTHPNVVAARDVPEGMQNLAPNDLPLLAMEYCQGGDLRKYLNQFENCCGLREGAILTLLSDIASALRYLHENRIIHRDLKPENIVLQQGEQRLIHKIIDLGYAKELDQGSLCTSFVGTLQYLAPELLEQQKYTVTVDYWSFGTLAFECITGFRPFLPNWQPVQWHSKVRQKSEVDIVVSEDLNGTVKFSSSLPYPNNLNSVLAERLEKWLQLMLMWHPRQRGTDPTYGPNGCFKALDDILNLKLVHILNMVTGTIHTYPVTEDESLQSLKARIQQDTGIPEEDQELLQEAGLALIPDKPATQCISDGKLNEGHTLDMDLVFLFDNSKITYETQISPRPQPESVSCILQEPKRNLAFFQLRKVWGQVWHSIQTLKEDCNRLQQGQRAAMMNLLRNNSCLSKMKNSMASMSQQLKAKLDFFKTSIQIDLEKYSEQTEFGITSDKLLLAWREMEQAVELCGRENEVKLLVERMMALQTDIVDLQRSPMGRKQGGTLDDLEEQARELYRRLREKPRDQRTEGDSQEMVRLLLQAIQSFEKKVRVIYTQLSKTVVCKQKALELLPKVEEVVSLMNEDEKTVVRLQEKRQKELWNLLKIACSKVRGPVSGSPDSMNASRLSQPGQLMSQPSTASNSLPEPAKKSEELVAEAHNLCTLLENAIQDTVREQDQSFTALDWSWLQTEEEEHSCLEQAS
Sequence of Ribosomal protein S6 kinase beta-1 (Homo sapiens), P23443 [T412E] (P23443 whole entry T412E, looked up, the tested form may be a part): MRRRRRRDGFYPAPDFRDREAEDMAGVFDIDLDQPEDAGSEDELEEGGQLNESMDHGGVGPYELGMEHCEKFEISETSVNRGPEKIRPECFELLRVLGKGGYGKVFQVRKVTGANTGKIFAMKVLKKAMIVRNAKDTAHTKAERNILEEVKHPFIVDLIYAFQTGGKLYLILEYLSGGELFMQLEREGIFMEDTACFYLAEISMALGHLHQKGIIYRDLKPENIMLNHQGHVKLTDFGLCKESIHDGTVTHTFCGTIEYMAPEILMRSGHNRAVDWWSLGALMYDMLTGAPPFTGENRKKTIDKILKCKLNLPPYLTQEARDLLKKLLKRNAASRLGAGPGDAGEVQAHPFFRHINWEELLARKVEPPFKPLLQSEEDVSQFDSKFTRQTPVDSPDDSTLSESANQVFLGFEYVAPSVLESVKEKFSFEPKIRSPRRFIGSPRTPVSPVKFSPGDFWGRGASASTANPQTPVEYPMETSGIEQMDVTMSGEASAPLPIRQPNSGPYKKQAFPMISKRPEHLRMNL
Sequence of Serine/threonine-protein kinase pim-2 (Homo sapiens) (Q9P1W9 whole entry, looked up, the tested form may be a part): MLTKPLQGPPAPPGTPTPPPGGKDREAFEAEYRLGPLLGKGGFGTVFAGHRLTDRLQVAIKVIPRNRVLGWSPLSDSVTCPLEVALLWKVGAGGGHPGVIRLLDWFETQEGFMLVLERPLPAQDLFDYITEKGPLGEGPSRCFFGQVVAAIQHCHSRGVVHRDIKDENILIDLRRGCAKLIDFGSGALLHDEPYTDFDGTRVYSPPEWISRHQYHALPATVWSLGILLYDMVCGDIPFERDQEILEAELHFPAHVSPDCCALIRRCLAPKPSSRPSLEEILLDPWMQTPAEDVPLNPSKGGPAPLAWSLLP
Sequence of Tyrosine-protein kinase Yes (Homo sapiens) (P07947 2-543 limits assumed): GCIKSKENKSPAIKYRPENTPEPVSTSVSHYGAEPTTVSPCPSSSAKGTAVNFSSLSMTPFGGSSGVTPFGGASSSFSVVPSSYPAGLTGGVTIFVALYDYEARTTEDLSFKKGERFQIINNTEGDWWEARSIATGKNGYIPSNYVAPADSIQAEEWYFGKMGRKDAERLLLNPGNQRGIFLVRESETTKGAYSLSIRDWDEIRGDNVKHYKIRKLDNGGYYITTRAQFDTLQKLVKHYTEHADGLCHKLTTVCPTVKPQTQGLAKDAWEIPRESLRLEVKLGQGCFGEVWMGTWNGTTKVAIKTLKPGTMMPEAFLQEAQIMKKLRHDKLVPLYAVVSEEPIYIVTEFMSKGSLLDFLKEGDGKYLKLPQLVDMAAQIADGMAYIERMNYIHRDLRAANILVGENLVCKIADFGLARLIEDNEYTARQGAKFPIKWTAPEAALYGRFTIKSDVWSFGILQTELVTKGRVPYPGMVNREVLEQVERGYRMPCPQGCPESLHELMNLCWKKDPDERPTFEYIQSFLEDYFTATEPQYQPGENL

As to `COc1ccc(-c2ccc3c(N4CCOCC4)nc(N4C[C@@H](C)O[C@@H](C)C4)nc3n2)cc1CO` [Ku-0063794], the Activity was 90% in assay [1]; 101% in [2]; 106% in assay [3]; 96% in assay [4]; 89% in assay [5]; 117% in assay [6]. Also, the Activity in [7] amounted to 91%; in [8], 78%; in [9] it was 98%; in assay [10], 90%. In addition, the inhibition result in [11] is “inactive”. In addition, the inhibition entry in assay [12], in assay [13] and in assay [15] was “Active” in each case. For the same compound, the inhibition entry in [14] was “Dose-Dependent Effect”.
